Measured values from different studies.
Lines come from different studies, so protocols differ.
Target: Mitogen-activated protein kinase kinase kinase 4 (MAP3K4, Homo sapiens, UniProt Q9Y6R4)

`Cc1cnc(Nc2ccc(C(=O)N3CCC(N4CCCC4)CC3)cc2)nc1-c1cc2ccccc2s1` has a remaining binding of 32% (binding; competition with immobilised ligand; 1 µM).
For `COc1ncc2cc3ccccc3nc2c1C#N`, the remaining binding was 91% (cell-free assay; competition with immobilised ligand; 5 µM).
`N[C@H]1CCN(c2nccc(-c3cnn4ncccc34)n2)C1` has a remaining binding of 100% (binding; 1 µM).
The remaining binding of `C[C@@H]1CN(c2ccc3ncc(-c4ccc5[nH]nc(C6CC6)c5c4)n3n2)C[C@H](C)O1` is reported as 100% (binding; competition with immobilised ligand; 50 nM).
With `O=C(Nc1c[nH]nc1C(=O)NC1CCNCC1)c1cc(F)cc(F)c1` the remaining binding was 100% (binding; competition with immobilised ligand; 1 µM).
`C=CC(=O)N1CCC(C(=O)NCC(=O)N2CCN(c3nc(-c4cnc(N)nc4C(F)F)nc(N4CCOCC4)n3)CC2)CC1` has a remaining binding of 100% (binding; competition with immobilised ligand; 1 µM).
With `CN(C)c1nccc(-c2cnn3ncccc23)n1` the remaining binding was 100% (binding; 1 µM).
For `O=C(NCCCN1CCOCC1)c1ccc(Nc2ncc(Cl)c(-c3ccc(Cl)s3)n2)cc1`, the remaining binding was 54% (binding; competition with immobilised ligand; 1 µM).
With `COc1ccnn2ncc(-c3ccnc(N(C)C)n3)c12` the remaining binding was 100% (binding; 1 µM).
`O=C(O)[C@H]1[C@H](Cn2nnc3ccccc3c2=O)CC[C@@H]1C(=O)c1ccc(OCCC2CCOCC2)cc1` gave a remaining binding of 100% (cell-free assay; competition with immobilised ligand; 1 µM).
The remaining binding of `c1cnn2ncc(-c3ccnc(N4CCC45COC5)n3)c2c1` is reported as 97% (binding; 1 µM).
`C[C@H](c1ccnc(Nc2nc3ccc(-c4cc(N(C)C)ncn4)cc3[nH]2)c1)N1CCN(C(=O)CC(F)(F)F)CC1` gave a remaining binding of 96% (cell-free assay; competition with immobilised ligand; 0.1 µM).
The remaining binding of `O=C(c1ccc(Nc2ncc(Cl)c(-c3cc4ccccc4s3)n2)cc1)N1CCC(N2CCCC2)CC1` is reported as 33% (binding; competition with immobilised ligand; 1 µM).
For `CC1=C(C#N)C(c2ccc3c(c2)c(NC(=O)c2ccccc2C)nn3C)C(C#N)=C(C)N1`, the remaining binding was 84% (cell-free assay; competition with immobilised ligand; 1 µM).
With `COc1cnc(Nc2cccc(S(N)(=O)=O)c2)nc1N1CCN(c2ccccc2)C(=O)C1` the remaining binding was 100% (binding; competition with immobilised ligand; 1 µM).
For `COc1ccc2c(O[C@@H]3C[C@H]4C(=O)N[C@]5(C(=O)O)CC5/C=C\CCCCC[C@H](NC(=O)OC5CCCC5)C(=O)N4C3)cc(-c3csc(NC(=O)C(C)C)n3)nc2c1C` (some centres unmarked), the remaining binding was 74% (cell-free assay; competition with immobilised ligand; 1 µM).
`COc1cnc(Nc2cccc(S(N)(=O)=O)c2)nc1N1CCN(c2ccccc2)CC1` gave a remaining binding of 100% (binding; competition with immobilised ligand; 1 µM).
`CC(=O)N1CCC(c2ccc(C(=O)NC3=NCCN3)cc2C(F)(F)F)CC1` gave a remaining binding of 81% (cell-free assay; competition with immobilised ligand; 1 µM).
`Cc1cnn2ncc(-c3ccnc(N(C)C)n3)c2c1` has a remaining binding of 86% (binding; 1 µM).
The remaining binding of `CN(C)C(=O)Cn1cc(-c2nc([C@@](C)(c3ccc(-c4cnc(N)nc4)cc3)C3CC3)no2)cn1` is reported as 91% (cell-free assay; competition with immobilised ligand; 1 µM).
The remaining binding of `FC(F)(F)Oc1cccc(-c2cnc3ccc(-c4ccncc4)nn23)c1` is reported as 84% (cell-free assay; competition with immobilised ligand; 5 µM).
The remaining binding of `CSc1cccnc1N1CCN(Cc2nc3ccccc3[nH]2)CC1` is reported as 100% (cell-free assay; competition with immobilised ligand; 1 µM).
With `CCN1CCN(Cc2ccc(C(=O)Nc3ccc(C)c(Oc4ccc5c(c4)CC(=O)N5)c3)cc2C(F)(F)F)CC1` the remaining binding was 100% (binding; competition with immobilised ligand; 1 µM).
